Measured values reported in ChEMBL document CHEMBL3392966, “Antiproliferative activity of synthetic fatty acid amides from renewable resources” (Bioorg Med Chem, 2015).
Converted amounts (≈) assume the structure as drawn.

Key:
HaCaT [1] = assay: Cytotoxicity against human HaCaT cells after 48 hrs by sulforhodamine B assay; format: cell-based
MCF7 [2] = assay: Antiproliferative activity against human MCF7 cells assessed as tumor growth inhibition after 48 hrs by sulforhodamine B assay; format: functional; conditions: MCF7, 48 h
Procedure, shortened: (§1)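 Tumor cells grown in RPMI 1640 with 5% fetal bovine serum, with penicillin/streptomycin in experimental cultures. Exposed in 96-well plates to samples in DMSO/RPMI at 0.25, 2.5, 25 and 250 µg/mL, 37 °C, 5% CO2, 48 h. Fixed with 50% trichloroacetic acid before (T0) and after treatment, protein stained with sulforhodamine B and read at 540 nm. GI50, TGI and LC50 in µg/mL from dose-response curves by non-linear regression.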

NCI/ADR-RES [3] = assay: Antiproliferative activity against human NCI/ADR-RES cells assessed as tumor growth inhibition after 48 hrs by sulforhodamine B assay; format: functional; procedure, shortened: as §1
786-0 [4] = assay: Antiproliferative activity against human 786-0 cells after 48 hrs by sulforhodamine B assay; format: functional; conditions: 786-0, 48 h; procedure, shortened: as §1
U-251 [5] = assay: Antiproliferative activity against human U251 cells after 48 hrs by sulforhodamine B assay; format: functional; conditions: U-251, 48 h; procedure, shortened: as §1
NCI-H460 [6] = assay: Antiproliferative activity against human NCI-H460 cells assessed as tumor growth inhibition after 48 hrs by sulforhodamine B assay; format: functional; conditions: NCI-H460, 48 h; procedure, shortened: as §1
[7] = Antiproliferative activity against human OVCAR3 cells assessed as tumor growth inhibition after 48 hrs by sulforhodamine B assay; format: functional; conditions: OVCAR-3, 48 h; procedure, shortened: as §1
[8] = Antiproliferative activity against human PC3 cells after 48 hrs by sulforhodamine B assay; format: functional; conditions: PC-3, 48 h; procedure, shortened: as §1
NCI/ADR-RES [9] = assay: Antiproliferative activity against human NCI/ADR-RES cells after 48 hrs by sulforhodamine B assay; format: functional; procedure, shortened: as §1
MCF7 [10] = assay: Antiproliferative activity against human MCF7 cells after 48 hrs by sulforhodamine B assay; format: functional; conditions: MCF7, 48 h; procedure, shortened: as §1
[11] = Antiproliferative activity against human PC3 cells assessed as tumor growth inhibition after 48 hrs by sulforhodamine B assay; format: functional; conditions: PC-3, 48 h; procedure, shortened: as §1
[12] = Antiproliferative activity against human OVCAR3 cells after 48 hrs by sulforhodamine B assay; format: functional; conditions: OVCAR-3, 48 h; procedure, shortened: as §1
786-0 [13] = assay: Antiproliferative activity against human 786-0 cells assessed as tumor growth inhibition after 48 hrs by sulforhodamine B assay; format: functional; conditions: 786-0, 48 h; procedure, shortened: as §1
NCI-H460 [14] = assay: Antiproliferative activity against human NCI-H460 cells after 48 hrs by sulforhodamine B assay; format: functional; conditions: NCI-H460, 48 h; procedure, shortened: as §1
U-251 [15] = assay: Antiproliferative activity against human U251 cells assessed as tumor growth inhibition after 48 hrs by sulforhodamine B assay; format: functional; conditions: U-251, 48 h; procedure, shortened: as §1
HaCaT [16] = assay: Cytotoxicity against human HaCaT cells assessed as tumor growth inhibition after 48 hrs by sulforhodamine B assay; format: cell-based
Procedure, shortened: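 Non-tumor lines (human HaCaT keratinocytes; Vero) in RPMI 1640 with 5% FBS, with penicillin/streptomycin added to experimental cultures. 48 h exposure at 0.25–250 µg/mL (DMSO/RPMI), 37 °C, 5% CO2. TCA fixation at time zero and at end, sulforhodamine B protein stain, absorbance 540 nm. TGI (total growth inhibition) from non-linear regression of the dose-response curve.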

## CCCCCCCC/C=C\CCCCCCCC(=O)N1CCCCC1
HaCaT [1]
  LC50: 7.7 µg/mL (≈ 22 µM)
MCF7 [2]
  TGI: 33.3 µg/mL (≈ 95.3 µM)
NCI/ADR-RES [3]
  TGI: 47.4 µg/mL (≈ 136 µM)
786-0 [4]
  GI50: 10.6 µg/mL (≈ 30.3 µM)
U-251 [5]
  GI50: 6.7 µg/mL (≈ 19.2 µM)
NCI-H460 [6]
  TGI: 40.7 µg/mL (≈ 116 µM)
[7]
  TGI: 35.4 µg/mL (≈ 101 µM)
[8]
  GI50: 8.7 µg/mL (≈ 24.9 µM)
NCI/ADR-RES [9]
  GI50: 7.7 µg/mL (≈ 22 µM)
MCF7 [10]
  GI50: 7.6 µg/mL (≈ 21.7 µM)
[11]
  TGI: 31.8 µg/mL (≈ 91 µM)
[12]
  GI50: 9.3 µg/mL (≈ 26.6 µM)
786-0 [13]
  TGI: 40.7 µg/mL (≈ 116 µM)
NCI-H460 [14]
  GI50: 23 µg/mL (≈ 65.8 µM)
U-251 [15]
  TGI: 25 µg/mL (≈ 71.5 µM)
HaCaT [16]
  TGI: 47.9 µg/mL (≈ 137 µM)

## CCCCCCCCCCCCCCCCCC(=O)N[C@@H](C)c1ccccc1
HaCaT [1]
  LC50: 69.5 µg/mL (≈ 179 µM)
MCF7 [2]
  TGI: > 250 µg/mL
NCI/ADR-RES [3]
  TGI: > 250 µg/mL
NCI-H460 [6]
  TGI: > 250 µg/mL
[7]
  TGI: > 250 µg/mL
[11]
  TGI: > 250 µg/mL
786-0 [13]
  TGI: > 250 µg/mL
U-251 [15]
  TGI: > 250 µg/mL
HaCaT [16]
  TGI: > 250 µg/mL

## CCCCCCCC/C=C\CCCCCCCC(=O)NCc1ccccc1
HaCaT [1]
  LC50: 92 µg/mL (≈ 248 µM)
MCF7 [2]
  TGI: > 250 µg/mL
NCI/ADR-RES [3]
  TGI: > 250 µg/mL
786-0 [4]
  GI50: 104 µg/mL (≈ 281 µM)
U-251 [5]
  GI50: 55.4 µg/mL (≈ 149 µM)
NCI-H460 [6]
  TGI: > 250 µg/mL
[7]
  TGI: > 250 µg/mL
[8]
  GI50: 107 µg/mL (≈ 288 µM)
NCI/ADR-RES [9]
  GI50: 50.3 µg/mL (≈ 135 µM)
MCF7 [10]
  GI50: 53.4 µg/mL (≈ 144 µM)
[11]
  TGI: > 250 µg/mL
[12]
  GI50: 103 µg/mL (≈ 278 µM)
786-0 [13]
  TGI: > 250 µg/mL
NCI-H460 [14]
  GI50: 94.9 µg/mL (≈ 255 µM)
U-251 [15]
  TGI: > 250 µg/mL
HaCaT [16]
  TGI: > 250 µg/mL

## CCCCCCCCCCCCCCCCCC(=O)N1CCOCC1
HaCaT [1]
  LC50: 41.5 µg/mL (≈ 117 µM)
MCF7 [2]
  TGI: 81.7 µg/mL (≈ 231 µM)
NCI/ADR-RES [3]
  TGI: 86.9 µg/mL (≈ 246 µM)
786-0 [4]
  GI50: 41.1 µg/mL (≈ 116 µM)
U-251 [5]
  GI50: 39.9 µg/mL (≈ 113 µM)
NCI-H460 [6]
  TGI: 161 µg/mL (≈ 455 µM)
[7]
  TGI: 111 µg/mL (≈ 314 µM)
[8]
  GI50: 41.1 µg/mL (≈ 116 µM)
NCI/ADR-RES [9]
  GI50: 33.1 µg/mL (≈ 93.6 µM)
MCF7 [10]
  GI50: 42.8 µg/mL (≈ 121 µM)
[11]
  TGI: 102 µg/mL (≈ 290 µM)
[12]
  GI50: 43.3 µg/mL (≈ 122 µM)
786-0 [13]
  TGI: 85.6 µg/mL (≈ 242 µM)
NCI-H460 [14]
  GI50: 53.1 µg/mL (≈ 150 µM)
U-251 [15]
  TGI: 82.6 µg/mL (≈ 234 µM)
HaCaT [16]
  TGI: 94.2 µg/mL (≈ 266 µM)

## CCCCCC[C@@H](O)C/C=C\CCCCCCCC(=O)N1CCOCC1
HaCaT [1]
  LC50: 41.3 µg/mL (≈ 112 µM)
MCF7 [2]
  TGI: 116 µg/mL (≈ 314 µM)
NCI/ADR-RES [3]
  TGI: 143 µg/mL (≈ 388 µM)
786-0 [4]
  GI50: 36 µg/mL (≈ 97.9 µM)
U-251 [5]
  GI50: 33.1 µg/mL (≈ 90 µM)
NCI-H460 [6]
  TGI: 152 µg/mL (≈ 415 µM)
[7]
  TGI: 62.2 µg/mL (≈ 169 µM)
[8]
  GI50: 38.5 µg/mL (≈ 105 µM)
NCI/ADR-RES [9]
  GI50: 29.4 µg/mL (≈ 80 µM)
MCF7 [10]
  GI50: 41.8 µg/mL (≈ 114 µM)
[11]
  TGI: 72.6 µg/mL (≈ 198 µM)
[12]
  GI50: 31 µg/mL (≈ 84.3 µM)
786-0 [13]
  TGI: 75.7 µg/mL (≈ 206 µM)
NCI-H460 [14]
  GI50: 49.1 µg/mL (≈ 134 µM)
U-251 [15]
  TGI: 54.5 µg/mL (≈ 148 µM)
HaCaT [16]
  TGI: 97.4 µg/mL (≈ 265 µM)
